What was measured:
[1] = target: T1, Nitric oxide synthase, inducible (Mus musculus, UniProt P29477); experiment: Inhibition of recombinant mouse macrophage iNOS expressed in Escherichia coli
T1 sequence (P29477 whole entry): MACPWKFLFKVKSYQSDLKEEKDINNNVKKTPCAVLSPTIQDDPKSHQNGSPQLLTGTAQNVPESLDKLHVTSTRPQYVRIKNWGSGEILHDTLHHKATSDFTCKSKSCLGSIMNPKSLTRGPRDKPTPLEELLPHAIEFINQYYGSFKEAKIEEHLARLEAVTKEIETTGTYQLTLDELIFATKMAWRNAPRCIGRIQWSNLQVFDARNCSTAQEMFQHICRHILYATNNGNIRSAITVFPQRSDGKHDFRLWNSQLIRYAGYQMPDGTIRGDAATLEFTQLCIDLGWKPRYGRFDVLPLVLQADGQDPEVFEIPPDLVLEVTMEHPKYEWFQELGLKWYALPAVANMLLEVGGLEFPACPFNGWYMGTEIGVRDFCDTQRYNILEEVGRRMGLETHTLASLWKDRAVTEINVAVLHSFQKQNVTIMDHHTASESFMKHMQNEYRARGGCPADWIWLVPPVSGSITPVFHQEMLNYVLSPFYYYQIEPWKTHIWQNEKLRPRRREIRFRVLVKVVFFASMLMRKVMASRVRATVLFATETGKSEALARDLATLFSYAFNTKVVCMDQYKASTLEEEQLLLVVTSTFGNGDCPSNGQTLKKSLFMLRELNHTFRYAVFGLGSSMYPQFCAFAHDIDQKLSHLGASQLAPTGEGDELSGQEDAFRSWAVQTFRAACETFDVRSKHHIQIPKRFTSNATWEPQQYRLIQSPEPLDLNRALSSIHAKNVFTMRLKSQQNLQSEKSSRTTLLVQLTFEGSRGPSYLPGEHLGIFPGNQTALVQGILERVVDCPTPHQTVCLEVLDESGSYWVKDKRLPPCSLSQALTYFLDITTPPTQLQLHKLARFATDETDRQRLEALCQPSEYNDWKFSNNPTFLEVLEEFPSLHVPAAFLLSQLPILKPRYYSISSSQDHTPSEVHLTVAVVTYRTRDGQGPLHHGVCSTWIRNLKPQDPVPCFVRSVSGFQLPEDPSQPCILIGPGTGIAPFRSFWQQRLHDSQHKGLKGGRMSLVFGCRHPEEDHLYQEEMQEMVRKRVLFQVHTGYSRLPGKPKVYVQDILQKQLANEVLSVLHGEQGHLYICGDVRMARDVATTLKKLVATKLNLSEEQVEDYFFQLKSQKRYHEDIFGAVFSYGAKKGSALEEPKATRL
Method in brief: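 Enzyme purified from E. coli, added to start the reaction. Conditions: 30 °C, 100 mM Hepes pH 7.4, 10 µM L-arginine, 100 µM DTT, 100 µM NADPH, 6.5 µM H4B, […], no added Ca2+ or calmodulin. NO capture was read as the A400 rise over 1 min.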

[2] = target: Nitric oxide synthase 1 (Rattus norvegicus, UniProt P29476); experiment: Inhibition of recombinant rat brain nNOS expressed in Escherichia coli
[3] = target: T2, Nitric oxide synthase 3 (Bos taurus, UniProt P29473); experiment: Inhibition of recombinant bovine eNOS expressed in Escherichia coli
T2 sequence (P29473 whole entry): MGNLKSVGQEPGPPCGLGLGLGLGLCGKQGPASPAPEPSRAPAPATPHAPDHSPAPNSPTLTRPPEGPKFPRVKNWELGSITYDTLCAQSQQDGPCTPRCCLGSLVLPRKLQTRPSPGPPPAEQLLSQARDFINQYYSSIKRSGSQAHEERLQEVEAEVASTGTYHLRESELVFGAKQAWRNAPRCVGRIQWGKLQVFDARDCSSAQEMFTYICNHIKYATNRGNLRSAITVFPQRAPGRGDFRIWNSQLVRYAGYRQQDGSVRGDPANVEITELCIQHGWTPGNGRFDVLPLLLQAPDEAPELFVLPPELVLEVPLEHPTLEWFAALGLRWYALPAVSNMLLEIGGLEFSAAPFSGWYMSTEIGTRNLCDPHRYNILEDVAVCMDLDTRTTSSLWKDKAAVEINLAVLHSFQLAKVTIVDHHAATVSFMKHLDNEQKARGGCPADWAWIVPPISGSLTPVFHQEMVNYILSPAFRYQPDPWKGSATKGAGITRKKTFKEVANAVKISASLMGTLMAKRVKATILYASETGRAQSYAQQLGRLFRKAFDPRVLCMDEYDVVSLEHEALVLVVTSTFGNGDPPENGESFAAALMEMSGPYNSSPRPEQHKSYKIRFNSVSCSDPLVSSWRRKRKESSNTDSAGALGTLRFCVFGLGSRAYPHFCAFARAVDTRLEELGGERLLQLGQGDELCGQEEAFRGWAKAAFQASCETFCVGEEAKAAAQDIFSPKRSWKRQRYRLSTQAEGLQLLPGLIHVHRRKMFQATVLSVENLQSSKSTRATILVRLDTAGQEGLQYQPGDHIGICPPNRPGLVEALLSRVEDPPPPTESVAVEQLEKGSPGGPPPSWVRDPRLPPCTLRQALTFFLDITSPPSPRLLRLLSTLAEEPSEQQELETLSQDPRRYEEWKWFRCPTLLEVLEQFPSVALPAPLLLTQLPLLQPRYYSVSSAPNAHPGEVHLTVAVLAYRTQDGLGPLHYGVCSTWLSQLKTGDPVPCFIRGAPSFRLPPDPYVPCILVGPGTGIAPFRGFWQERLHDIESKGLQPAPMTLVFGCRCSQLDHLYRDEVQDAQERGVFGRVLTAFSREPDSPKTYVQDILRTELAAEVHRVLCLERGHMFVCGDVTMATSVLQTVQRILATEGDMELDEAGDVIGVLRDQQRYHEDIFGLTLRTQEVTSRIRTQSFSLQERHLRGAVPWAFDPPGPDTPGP

[4] = Selectivity for nNOS over eNOS
[5] = Selectivity for nNOS over iNOS

Sequence of Nitric oxide synthase 1 (P29476 whole entry): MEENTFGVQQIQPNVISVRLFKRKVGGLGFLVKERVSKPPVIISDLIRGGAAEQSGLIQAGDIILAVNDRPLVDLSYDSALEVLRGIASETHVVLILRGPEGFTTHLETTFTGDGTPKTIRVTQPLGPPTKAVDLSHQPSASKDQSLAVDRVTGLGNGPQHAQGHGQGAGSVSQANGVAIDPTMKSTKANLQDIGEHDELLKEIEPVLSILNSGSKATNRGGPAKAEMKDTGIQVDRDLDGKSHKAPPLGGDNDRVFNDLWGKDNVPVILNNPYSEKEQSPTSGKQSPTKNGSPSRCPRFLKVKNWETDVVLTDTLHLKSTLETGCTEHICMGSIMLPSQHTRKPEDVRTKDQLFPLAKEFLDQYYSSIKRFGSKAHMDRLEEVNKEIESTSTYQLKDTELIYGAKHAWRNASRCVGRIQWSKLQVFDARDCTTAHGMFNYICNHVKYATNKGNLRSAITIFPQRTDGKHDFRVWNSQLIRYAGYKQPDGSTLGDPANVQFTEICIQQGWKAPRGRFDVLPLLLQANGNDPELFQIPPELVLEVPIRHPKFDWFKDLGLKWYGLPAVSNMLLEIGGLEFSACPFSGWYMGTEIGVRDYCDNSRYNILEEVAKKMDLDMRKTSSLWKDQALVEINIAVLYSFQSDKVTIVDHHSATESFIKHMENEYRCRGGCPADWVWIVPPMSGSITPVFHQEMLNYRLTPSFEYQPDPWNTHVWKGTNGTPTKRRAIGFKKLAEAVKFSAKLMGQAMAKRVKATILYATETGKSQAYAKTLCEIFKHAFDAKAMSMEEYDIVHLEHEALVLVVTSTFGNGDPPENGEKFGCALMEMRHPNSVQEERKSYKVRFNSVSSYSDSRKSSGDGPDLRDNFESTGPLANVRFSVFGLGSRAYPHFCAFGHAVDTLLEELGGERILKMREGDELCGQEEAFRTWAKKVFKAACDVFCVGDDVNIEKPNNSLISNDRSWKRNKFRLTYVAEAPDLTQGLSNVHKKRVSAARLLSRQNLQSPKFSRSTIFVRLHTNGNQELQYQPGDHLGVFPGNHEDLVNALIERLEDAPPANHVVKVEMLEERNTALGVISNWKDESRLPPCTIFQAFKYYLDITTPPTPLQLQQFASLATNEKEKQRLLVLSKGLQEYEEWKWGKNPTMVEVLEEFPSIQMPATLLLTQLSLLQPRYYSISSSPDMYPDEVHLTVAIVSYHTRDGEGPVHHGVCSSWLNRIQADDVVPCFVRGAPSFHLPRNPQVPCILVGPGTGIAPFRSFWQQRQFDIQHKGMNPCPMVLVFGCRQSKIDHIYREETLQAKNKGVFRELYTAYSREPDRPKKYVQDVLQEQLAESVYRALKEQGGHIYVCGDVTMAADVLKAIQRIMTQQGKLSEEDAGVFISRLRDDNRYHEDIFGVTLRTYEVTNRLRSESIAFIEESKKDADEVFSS

| Structure (SMILES) | IC50 [1] [µM] | IC50 [2] [µM] | IC50 [3] [µM] | Ratio IC50 [4] | Ratio IC50 [5] | Ki [2] [µM] |
| --- | --- | --- | --- | --- | --- | --- |
| NC(=NCCC[C@H](N)C[C@@H](O)CCCO)N[N+](=O)[O-] | 524 | 255 | 2580 | – | – | – |
| NC(=NCCC[C@H](N)C[C@@H](O)CCO)N[N+](=O)[O-] | 331 | 106 | 1090 | – | – | – |
| N=C(NCCC[C@H](N)C[C@@H](O)CCO)N[N+](=O)[O-] | – | – | – | 10.2 | 3.1 | – |
| N=C(NCCC[C@H](N)C[C@@H](O)CCCO)N[N+](=O)[O-] | – | – | – | 10.1 | 2.1 | – |
| N=C(NCCC[C@H](N)C[C@H](O)CCCN)N[N+](=O)[O-] | 313 | 6.8 | 1530 | 225 | 33 | 0.83 |
| NCCC[C@H](O)C[C@@H](N)CCCN=C(N)N[N+](=O)[O-] | 361 | 23.5 | 1390 | – | – | 2.8 |
| NC(=NCCC[C@H](N)C[C@H](O)CCO)N[N+](=O)[O-] | 1290 | 168 | 1660 | – | – | – |
| N=C(NCCC[C@H](N)C[C@H](O)CCO)N[N+](=O)[O-] | – | – | – | 9.9 | 7.7 | – |
| NCC[C@@H](O)C[C@@H](N)CCCN=C(N)N[N+](=O)[O-] | 167 | 9.4 | 1340 | – | – | 1.1 |
| N=C(NCCC[C@H](N)C[C@@H](O)CCN)N[N+](=O)[O-] | 257 | 2.4 | 1140 | 475 | 107 | 0.29 |
| N=C(NCCC[C@H](N)C[C@@H](O)CCCN)N[N+](=O)[O-] | – | – | – | 59 | 15 | – |
| N=C(NCCC[C@H](N)C[C@H](O)CCCO)N[N+](=O)[O-] | 266 | 490 | 879 | 1.8 | 0.54 | – |
| N=C(NCCC[C@H](N)C[C@H](O)CCN)N[N+](=O)[O-] | – | – | – | 143 | 18 | – |
